Data published in ChEMBL document CHEMBL1121685, “Development of new mitomycin C and porfiromycin analogues” (J Med Chem, 1981).

Key:
Mus musculus [1] = experiment: Activity of compound dose of 1 mg/kg/day against Murine B-16 Melanocarcinoma in mice; assay type: functional
Mus musculus [2] = species on record: Mus musculus; experiment: Half-wave potential produced by the compound at their optimal dose; assay type: functional; parameters: unit not given here
Mus musculus [3] = experiment: Activity of compound dose of 8 mg/kg/day against Murine B-16 Melanocarcinoma in mice; assay type: functional
Mus musculus [4] = experiment: Effect of compound on total white blood cell count in BDG1 male mice, after intraperitoneal administration at a dose of 25.6 mg/kg on day 5; assay type: functional
In short: (§1)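 Single ip dose given on day 0 to BDG1 male mice over a descending dose series. Total white blood cell count is expressed as % change from untreated control on days 3, 5 and 7. Significance is flagged at p ≤ 0.05 and p ≤ 0.01.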

Mus musculus [5] = experiment: Effect of compound on total white blood cell count in BDG1 male mice, after intraperitoneal administration at a dose of 51.2 mg/kg on day 3 (highest dose was twice the optimal dose); assay type: functional
In short: (§2)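 Single ip dose given on day 0 to BDG₁ male mice. Total white blood cell count measured on days 3, 5 and 7, expressed as % change from control. Highest dose was at the LD₅₀, or at twice the optimal dose where so footnoted. Significance reported at p ≤ 0.05 and p ≤ 0.01. D marks death of one or more mice.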

Mus musculus [6] = experiment: Activity of compound dose of 0.5 mg/kg/day against Murine B-16 Melanocarcinoma in mice; assay type: functional
Mus musculus [7] = experiment: Minimum effective dose that show activity against P-388 murine leukemia cells in CDF1 female mice, after intraperitoneal administration (optimal dose is 25.6 mg/kg); assay type: functional; settings: P388, ip, read-out: MED
In short: (§3)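 10⁶ P-388 ascites cells implanted ip in CDF₁ female mice. Six mice per dose, 10 saline-injected controls, and a concurrent mitomycin C reference group. %T/C = median survival time of treated/control × 100. MED is the lowest dose giving %T/C > 125. Therapeutic ratio = optimal dose/MED.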

Mus musculus [8] = experiment: Antitumor activity against P-388 murine leukemia cells in CDF1 female mice after intraperitoneal administration at the specified optimal dose of 25.6 mg/kg; assay type: functional
Mus musculus [9] = experiment: Activity of compound dose of 16 mg/kg/day against Murine B-16 Melanocarcinoma in mice; assay type: functional
Mus musculus [10] = experiment: Number of cured survivors, 45 days after administration of compound at a dose of 4 mg/kg/day in mice; assay type: functional
Mus musculus [11] = experiment: Effect of compound on total white blood cell count in BDG1 male mice, after intraperitoneal administration at a dose of 25.6 mg/kg on day 3; assay type: functional; in short: as §1
Mus musculus [12] = experiment: Number of cured survivors, 45 days after administration of compound at a dose of 16 mg/kg/day in mice; assay type: functional
Mus musculus [13] = experiment: Effect of compound on total white blood cell count in BDG1 male mice, after intraperitoneal administration at a dose of 51.2 mg/kg on day 5 (highest dose was twice the optimal dose); assay type: functional; in short: as §2
Mus musculus [14] = experiment: Number of tumored survivors, 45 days after administration of compound at a dose of 16 mg/kg/day in mice; assay type: functional
Mus musculus [15] = experiment: Effect of compound on total white blood cell count in BDG1 male mice, after intraperitoneal administration at a dose of 25.6 mg/kg on day 7; assay type: functional; in short: as §1
Mus musculus [16] = experiment: Activity of compound dose of 2 mg/kg/day against Murine B-16 Melanocarcinoma in mice; assay type: functional
[17] = Therapeutic ratio is expressed as ratio of optimal dose and minimum effective dose; assay type: ADME; settings: mouse; read-out: TR; in short: as §3
Mus musculus [18] = experiment: Activity of compound dose of 4 mg/kg/day against Murine B-16 Melanocarcinoma in mice; assay type: functional
Mus musculus [19] = species on record: Mus musculus; experiment: Degree of leukopenia produced by compound is assessed form Percent change in white cells on days 5; assay type: functional
In short: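 BDG₁ male mice received a single ip dose on day 0. The dose series topped out at the LD₅₀ level, or at twice the optimal dose for some agents. Total white blood cell count was taken on days 3, 5 and 7 and expressed as % change from untreated controls. Significance was set at p ≤ 0.05 or p ≤ 0.01.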

Mus musculus [20] = experiment: Effect of compound on total white blood cell count in BDG1 male mice, after intraperitoneal administration at a dose of 5.5 mg/kg on day 3; assay type: functional; in short: as §2
Mus musculus [21] = experiment: Minimum effective dose that show activity against P-388 murine leukemia cells in CDF1 female mice, after intraperitoneal administration (optimal dose is 3.2 mg/kg); assay type: functional; settings: P388, ip, read-out: MED; in short: as §3
Mus musculus [22] = experiment: Effect of compound on total white blood cell count in BDG1 male mice, after intraperitoneal administration at a dose of 9.8 mg/kg on day 7; assay type: functional; in short: as §2
Mus musculus [23] = experiment: Effect of compound on total white blood cell count in BDG1 male mice, after intraperitoneal administration at a dose of 5.5 mg/kg on day 7; assay type: functional; in short: as §2
Mus musculus [24] = experiment: Effect of compound on total white blood cell count in BDG1 male mice, after intraperitoneal administration at a dose of 5.5 mg/kg on day 5; assay type: functional; in short: as §2
Mus musculus [25] = experiment: Effect of compound on total white blood cell count in BDG1 male mice, after intraperitoneal administration at a dose of 7.4 mg/kg on day 5; assay type: functional; in short: as §2
Mus musculus [26] = experiment: Effect of compound on total white blood cell count in BDG1 male mice, after intraperitoneal administration at a dose of 7.4 mg/kg on day 3; assay type: functional; in short: as §2
Mus musculus [27] = experiment: Effect of compound on total white blood cell count in BDG1 male mice, after intraperitoneal administration at a dose of 9.8 mg/kg on day 3; assay type: functional; in short: as §2
Mus musculus [28] = experiment: Antitumor activity against P-388 murine leukemia cells in CDF1 female mice after intraperitoneal administration at the specified optimal dose of 3.2 mg/kg; assay type: functional
Mus musculus [29] = experiment: Effect of compound on total white blood cell count in BDG1 male mice, after intraperitoneal administration at a dose of 9.8 mg/kg on day 5; assay type: functional; in short: as §2
Mus musculus [30] = experiment: Effect of compound on total white blood cell count in BDG1 male mice, after intraperitoneal administration at a dose of 7.4 mg/kg on day 7; assay type: functional; in short: as §2

C=C(C)CNC1=C(C)C(=O)C2=C(C1=O)[C@H](COC(N)=O)C1(OC)[C@@H]3N[C@@H]3CN21 (stereo partly drawn)
T/C (Mus musculus [1]): 131% | E1/2 (Mus musculus [2]): -0.41 | T/C (Mus musculus [3]): 186% | Change (Mus musculus [4]): -68% | Change (Mus musculus [5]): -60% | T/C (Mus musculus [6]): 122% | minimal effective dose (Mus musculus [7]): 1.6 mg/kg | T/C (Mus musculus [8]): 245% | T/C (Mus musculus [9]): 226% | Survivors (Mus musculus [10]): 1 | Change (Mus musculus [11]): -60% | Survivors (Mus musculus [12]): 3 | Change (Mus musculus [13]): -25% | Survivors (Mus musculus [14]): 1 | Change (Mus musculus [15]): -34% | T/C (Mus musculus [16]): 146% | selectivity ratio [17]: 16 | T/C (Mus musculus [18]): 160% | Change (Mus musculus [19]): -59%

COC12[C@@H]3N[C@@H]3CN1C1=C(C(=O)C(Nc3cccnc3)=C(C)C1=O)[C@@H]2COC(N)=O (stereo partly drawn)
Change (Mus musculus [20]): -41% | minimal effective dose (Mus musculus [21]): < 0.2 mg/kg | E1/2 (Mus musculus [2]): -0.31 | Change (Mus musculus [22]): 24% | Change (Mus musculus [23]): -14% | Change (Mus musculus [24]): -24% | Change (Mus musculus [25]): -46% | Change (Mus musculus [26]): -43% | Change (Mus musculus [27]): -36% | T/C (Mus musculus [28]): 211% | Change (Mus musculus [29]): -42% | Change (Mus musculus [30]): -0.2% | selectivity ratio [17]: > 16 | Change (Mus musculus [19]): -33%
